Experimental data gathered from unrelated publications.
Each line is one published result; the experiments were not run side by side.

SMILES | system | setting | Cmax
Cc1cc(C)nc(Nc2ncc(C(=O)NCCc3c(C)[nH]c4ccccc34)cn2)c1 | C57BL/6 mouse, plasma | intraperitoneal, 4.4 mg/kg | 191 ng/mL
COc1ncccc1-c1cnn2ccc(N3CCN(C(=O)OC(C)C)CC3)nc12 | mouse, plasma | oral, 10 mg/kg | 5200 nM
CN1CCCCC1Cn1cc(C(=O)c2cc([N+](=O)[O-])ccc2I)c2ccccc21 (racemic) | mouse, plasma | oral, 25 mg/kg | 800 ng/mL
C[C@]12CC[C@H](n3ccnc3)CC1=CC[C@@H]1[C@@H]2CC[C@]2(C)C(n3cnc4ccccc43)=CC[C@@H]12.Cl | male CD-1 mouse, plasma | oral, 10 mg/kg | 1270 ng/mL
CN[C@H](CC(C)C)C(=O)N[C@H]1C(=O)N[C@@H](CC(N)=O)C(=O)N[C@H]2C(=O)NC3C(=O)N[C@H](C(=O)N[C@H](C(=O)NCCC[N+](C)(C)C)c4cc(O)cc(O)c4-c4cc3ccc4O)[C@H](O)c3ccc(c(Cl)c3)Oc3cc2cc(c3OC2OC(CO)C(O)[C@H](O)[C@@H]2O[C@H]2CC(C)(NCc3ccc(-c4ccc(Cl)cc4)cc3)[C@H](O)[C@H](C)O2)Oc2ccc(cc2Cl)[C@H]1O (stereo partly drawn) | mouse, plasma | intravenous, 10 mg/kg | 14100 ng/mL
COc1ccc2[nH]cc(CCNc3nccc(Nc4cccc5c4ccn5C)n3)c2c1 | mouse, plasma | oral, 28.6 mg/kg | 406 ng/mL
C[C@]12CC[C@H](O)CC1=CC[C@@H]1[C@@H]2CC[C@]2(C)C(n3cnc4ccccc43)=CC[C@@H]12.Cl | mouse, plasma | oral, 10 mg/kg | 10.5 ng/mL
N#Cc1c(Oc2cccc(OS(=O)(=O)CCCC(F)(F)F)c2)cccc1C(F)(F)F | mouse, plasma | oral, 5 mg/kg | 172 ng/mL
Cc1c(P(=S)(c2ccccc2)c2ccccc2)n2ccccc2[n+]1C/C=C/c1ccccc1.[Br-] | mouse, plasma | intraperitoneal, 10 mg/kg | 1500 nM
CCC[C@@](N)(CO)CCc1ccc(OCCCCCC(C)C)cc1 | mouse, plasma | intraperitoneal, 10 mg/kg | 1460 nM
CCCCCCCC(=O)N[C@@H](CCCCN)C(=O)N[C@@H](CCCCN)C(=O)N[C@@H](C)C(=O)N[C@@H](CC(C)C)C(=O)N[C@@H](CCCCN)C(=O)N[C@@H](CC(C)C)C(=O)N[C@@H](C)C(=O)N[C@@H](CCCCN)C(=O)N[C@@H](CCCCN)C(=O)N1CCC[C@H]1C(=O)N[C@@H](CC(C)C)C(=O)N[C@@H](CCCCN)C(=O)N[C@@H](CC(C)C)C(=O)N[C@@H](CC(C)C)C(=O)N[C@@H](CCCCN)C(N)=O | female CD-1 mouse, blood | intravenous, 1 mg/kg, single dose | 441 ng/mL
NCC(=O)Nc1ccc(-n2nc(C(F)(F)F)cc2-c2ccc3c(ccc4ccccc43)c2)cc1 | mouse, plasma | oral, 80 mg/kg, single dose | 2080 ng/mL
